Compound activity deposited in PubChem by several laboratories.
Hits are enriched below; roughly 2.4% of the tested compounds scored in any of these assays.
HKDC1 inhibitor – HKDC1 hexokinase inhibitors, primary screen, biochemical, fluorescence, uHTS; 0.16% of 340,000 active; recombinant HKDC1, G6PDH/diaphorase resazurin coupled fluorescence; inhibition, % at 20 µM; Q2TB90;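 active means inhibition above about 35% when tested at 20 µM, limit read from the data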;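 further: plate controls were DMSO wells with enzyme for no effect and DMSO wells lacking enzyme for full effect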
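test system = in-house recombinant HK5 (HKDC1) enzyme | amount = HKDC1 at 5 µg/mL | control set = DMSO-enzyme wells negative, buffer-substituted wells positive | compound = one dose of 20 µM, 1% DMSO | schedule = reaction time 90 min, room temperature, protected from light | technique = resorufin fluorescence at 613 nm | reagent = glucose with 1 mM ATP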
PfG6PD inh – PfG6PD enzyme inhibitors, primary screen, biochemical, fluorescence intensity, uHTS | 0.78% of 350,000 active | inhibition, % at 20 µM | PfGluPho enzyme, NADPH resazurin-diaphorase fluorescence;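 active means inhibition reaching at least a set limit at 20 µM in the primary screen, cut at about 59% in these data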;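 further: 0% = DMSO wells with substrate and 100% = DMSO wells lacking glucose-6-phosphate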
PfM18AAP inh-1 – PfM18AAP inhibitors, malaria aminopeptidase, primary screen, biochemical, QFRET, recombinant enzyme | inhibition, % at 7.35 µM | 1.2% of 290,000 active | AID 1822, 2009 | M18 aspartyl aminopeptidase (Plasmodium falciparum 3D7) | H-Glu-NHMec fluorogenic cleavage;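 active means inhibition above the campaign mean inhibition over all tested compounds plus 3 SD, cut at about 28% in these data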;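 further: 0% = plate median of test compound wells and 100% = 2 mM ZnCl2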
APOBEC3G inh – APOBEC3G DNA deaminase inhibitors, primary screen, biochemical, fluorescence, single-stranded DNA substrate, uHTS; recombinant A3G, ssDNA deamination FAM/TAMRA fluorescence; inhibition, % at 20 µM; 0.28% of 330,000 active; DNA dC->dU-editing enzyme APOBEC-3G (Homo sapiens), Q9HC16;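 active means inhibition of at least 40% at 20 µM, with no more than 30% in the related APOBEC3A deaminase screen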;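 further: plate controls were DMSO wells with A3G for no effect and wells lacking A3G enzyme for full effect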
SUMO HTRF inh – inhibitors of in vitro SUMOylation cascade, primary screen, biochemical, HTRF, uHTS; SUMO-conjugating enzyme UBC9 (Homo sapiens), P63279; HTRF SUMOylation assay, SAE1/SAE2 + UBC9; inhibition, % at 35 µM; 0.36% of 290,000 active; AID 2006, 2009; in the data active means inhibition above about 50%, passing the limit was not always enough
A3A deaminase – APOBEC3A ssDNA deaminase inhibitors, primary screen, selectivity assay for APOBEC3G inhibitor project, biochemical, FAM/TAMRA oligo cleavage fluorescence | DNA dC->dU-editing enzyme APOBEC-3A (Homo sapiens), P31941 | recombinant A3A, FAM/TAMRA ssDNA deamination fluorescence | inhibition, % at 20 µM | 0.41% of 330,000 active | AID 493011, 2011;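 active means at least 40% inhibition at 20 µM here, with at most 30% in a related deaminase screen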;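 further: plate controls were A3A with DMSO for no effect and wells lacking A3A enzyme for full effect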
Target sequence (P31941 whole entry, looked up): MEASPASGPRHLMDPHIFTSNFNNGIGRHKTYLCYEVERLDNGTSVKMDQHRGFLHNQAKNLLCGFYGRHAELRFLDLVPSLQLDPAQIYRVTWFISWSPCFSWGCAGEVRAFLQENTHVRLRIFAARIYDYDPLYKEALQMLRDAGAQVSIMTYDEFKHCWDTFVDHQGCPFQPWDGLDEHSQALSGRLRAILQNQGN
PfM18AAP inh-2 – PfM18AAP inhibitors, malaria aminopeptidase, confirmation, biochemical, QFRET, recombinant enzyme, triplicate | shares compounds with PfM18AAP inh-1 | H-Glu-NHMec fluorogenic cleavage | inhibition, % at 7.35 µM | 28% of 2,400 active;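 active means mean inhibition over replicate wells above the hit cutoff set for the earlier primary screen, cut at about 29% in these data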;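 further: 0% = median of test compound wells and 100% = 2 mM ZnCl2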
CTSL1 confirm – cathepsin L1 inhibitors, retest, confirmation, counter-screen for PFM18AAP inhibitor project, biochemical, QFRET, triplicate | shares compounds with PfM18AAP inh-1 | purified cathepsin L1, Z-Leu-Arg-MCA fluorescence | inhibition, % at 5.96 µM | AID 2178, 2009 | 2,400 tested, under 10 active;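 active means average inhibition across replicates above the hit cutoff set in the earlier primary screen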;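 further: 0% = median of test compound wells and 100% = Z-Phe-Ala-diazomethylketone 1 µM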
Target sequence (P07711 whole entry, looked up): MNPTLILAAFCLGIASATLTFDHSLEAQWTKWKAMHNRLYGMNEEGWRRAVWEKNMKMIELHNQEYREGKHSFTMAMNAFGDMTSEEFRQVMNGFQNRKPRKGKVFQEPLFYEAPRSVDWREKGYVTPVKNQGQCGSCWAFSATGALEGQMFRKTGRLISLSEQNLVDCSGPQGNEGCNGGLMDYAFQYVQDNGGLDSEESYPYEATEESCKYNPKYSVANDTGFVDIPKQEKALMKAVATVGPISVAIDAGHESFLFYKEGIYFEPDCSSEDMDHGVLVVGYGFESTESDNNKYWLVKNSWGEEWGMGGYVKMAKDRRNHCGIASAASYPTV
* = called active by the depositor; . = not tested or not shown; ! = repeats disagree.

SMILES	HKDC1 inhibitor	PfG6PD inh	PfM18AAP inh-1	APOBEC3G inh	SUMO HTRF inh	A3A deaminase	PfM18AAP inh-2	CTSL1 confirm
COc1ccc(NC(=O)c2sc3nc(N4CCOCC4)c4c(c3c2N)CC(C)(C)OC4)cc1	-8.8	31.1	35.8*	-10.7	2.5	-2.6	-56.2	-7.7
CCCc1cc(=O)[nH]c(=S)[nH]1	-5.2	-3.7	43.8*	-7.5	11.3	-4.8	-36.1	-6.4
O=C(NCc1ccncc1)C(=O)Nc1ccc2c(c1)OCO2	-11.2	5.1	6.6	-8.1	-6.2	-0.7	.	.
Cc1ccc(C)c(C(=O)N(Cc2nc(-c3ccc(Cl)cc3)no2)C(C)C)c1	2.5	14.4	0.6	-7.8	3.8	-3.4	.	.
CCOc1ccc2c(c1)S/C(=C\c1cccs1)C(=O)N2	-3.3	-22.1	34.3*	-2.8	42.0	2.4	-33.5	-1.4
O=C(N/N=C/c1ccncc1)c1cccs1	-4.9	0.4	-5.0	-4.5	4.2	-1.3	.	.
O=C(/C=C(\c1ccc(Cl)cc1)n1cncn1)c1ccc(Cl)cc1	-3.3	3.2	72.9*	-7.0	4.8	-2.2	15.2	4.5
CC(NC(=O)c1ccccc1)c1ccc(Br)cc1 (stereo not given)	-11.6	-0.7	-3.6	-0.1	-2.9	5.5	.	.
CCNC(=O)c1sc(=S)n(-c2ccc(C)cc2)c1N	-2.1	4.7	-15.1	0.2	19.7	-0.5	.	.
N#Cc1c(/N=C/c2ccco2)sc2c1CCCCC2	2.9	15.1	34.8*	-5.5	10.1	-1.5	-31.0	2.2
O=C(NNc1cccc(Cl)n1)Nc1ccccc1	-1.1	26.8	59.4*	-4.3	-13.1	-3.1	43.3*	0.4
COc1ccc2[nH]c(=O)cc(C(=O)O)c2c1	3.2	-13.1	5.9	31.0	43.9	62.6	.	.
C=CCN(CC=C)CCCOc1ccc(C)cc1OC	-9.8	-13.7	-5.4	10.5	25.6	1.4	.	.
Cc1ccc(-n2nnnc2SCc2ccc(C(=O)O)cc2)cc1C	-0.7	-25.5	-2.0	1.8	10.5	2.7	.	.
Cc1c(C#N)c2ccccc2n1C	0.1	-5.3	6.0	-7.5	8.7	-1.0	.	.
CC(=O)Oc1ccc2occ(/C=N/c3cc(=O)[nH]c(=S)[nH]3)c(=O)c2c1	-4.1	-17.6	34.9*	1.1	11.8	8.8	11.4	-7.5
NC(=O)c1sc(=S)n(-c2ccc(Br)cc2)c1N	-4.5	5.6	37.9*	-1.0	6.8	-0.1	-41.1	-0.2
NC(CSC1(c2cccc3ccccc23)c2ccccc2-c2ccccc21)C(=O)O (stereo not given)	6.4	24.8	.	.	.	.	.	.
CC(NC(=O)CSc1n[nH]c(=O)[nH]c1=O)C1CC2CCC1C2 (stereo not given)	-6.5	-15.6	-0.6	-6.7	19.4	-2.8	.	.
CN(CCc1ccccn1)Cc1ccc(Cl)c(Cl)c1	5.3	-6.3	2.9	-1.5	0.3	0.9	.	.
Cn1c(N/N=C/c2c[nH]c3ccccc23)nc2ccccc21	-12.5	28.3	54.0*	-6.1	-60.0	-4.1	7.1	5.3
Cc1c(Cl)cccc1NC(=O)c1ncn[nH]1	-4.7	11.7	37.3*	-1.6	12.6	3.5	36.1*	0.5
Cc1nn(C)c(C(=O)N/N=C/c2ccncc2)c1Cl	-5.8	-3.9	-1.4	-1.4	16.4	-6.1	.	.
CCCCn1cnc2c(SCc3ccc(Br)cc3)nc(N)nc21	-1.0	26.2	.	.	.	.	.	.
